# Laboratory results: ChEMBL document CHEMBL3102776, “Synthesis and biological evaluation of farnesylthiosalicylamides as potential anti-tumor agents” (Bioorg Med Chem, 2014)
# Activity calls are given as the source filed them. The rule behind the calls is not given here.
# How the values were obtained:
# SMMC-7721 [1] = assay: Induction of apoptosis in human SMMC7721 cells assessed as early apoptotic cells at 6 uM after 48 hrs by annexin V-FITC/propidium iodide staining-based flow cytometry (reference value: 3.87%); format: functional
# SMMC-7721 [2] = assay: Induction of apoptosis in human SMMC7721 cells assessed as increase in Bax level after 48 hrs by Western blotting analysis; format: functional, cell-based
# How it was run: (§1)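 SMMC-7721 cells treated with or without compound at several concentrations for 48 h. Lysates immunoblotted for Bax, Bcl-2 and caspase-3, with β-actin as loading control. Band levels relative to β-actin quantified by densitometric scanning. Means ± SEM from three separate experiments.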
# [3] = Cytotoxicity against human SGC7901 cells after 48 hrs by MTT assay; format: functional, cell-based; conditions: SGC-7901, 48 h
# How it was run: (§2)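 Cells seeded at 10⁴ per well in DMEM with 10% FBS and grown overnight. Compound at a range of concentrations for 48 h, in triplicate. MTT (5 mg mL⁻¹ stock) added for the last 4 h, formazan dissolved in DMSO, absorbance read at 570 nm. Percent inhibition used to derive IC50. Values are mean ± SEM of at least three independent experiments.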
# SMMC-7721 [4] = assay: Induction of apoptosis in human SMMC7721 cells assessed as reduction in Bcl2 level after 48 hrs by Western blotting analysis; format: functional, cell-based
# SMMC-7721 [5] = assay: Induction of apoptosis in human SMMC7721 cells assessed as viable cells at 6 uM after 48 hrs by annexin V-FITC/propidium iodide staining-based flow cytometry (reference value: 93.81%); format: functional; conditions: SMMC-7721, 48 h, read-out: Activity
# SK-OV-3 = assay: Cytotoxicity against human SKOV3 cells after 48 hrs by MTT assay; format: functional, cell-based; conditions: SK-OV-3, 48 h; how it was run: as §2
# SMMC-7721 [6] = assay: Induction of apoptosis in human SMMC7721 cells assessed as early apoptotic cells at 3 uM after 48 hrs by annexin V-FITC/propidium iodide staining-based flow cytometry (reference value: 3.87%); format: functional
# SMMC-7721 [7] = assay: Induction of apoptosis in human SMMC7721 cells assessed as necrotic cells at 12 uM after 48 hrs by annexin V-FITC/propidium iodide staining-based flow cytometry (reference value: 0.77%); format: functional
# [8] = Cytotoxicity against human H460 cells after 48 hrs by MTT assay; format: functional, cell-based; conditions: NCI-H460, 48 h; how it was run: as §2
# SMMC-7721 [9] = assay: Induction of apoptosis in human SMMC7721 cells assessed as necrotic cells at 6 uM after 48 hrs by annexin V-FITC/propidium iodide staining-based flow cytometry (reference value: 0.77%); format: functional
# SMMC-7721 [10] = assay: Induction of apoptosis in human SMMC7721 cells assessed as increase in caspase-3 level after 48 hrs by Western blotting analysis; format: functional, cell-based; how it was run: as §1
# [11] = Aqueous solubility of the compound in 10% PEG400 aqueous solution after 24 hrs by HPLC analysis; format: physicochemical
# How it was run: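 Roughly 20.0 mg of solid in 5 mL of 10% PEG400 in water. Sonicated 10 min, then stirred 24 h at 25 °C in a water bath. Centrifuged 10 min at 10,000 rpm and the supernatant passed through a microporous membrane. Concentration measured by HPLC against a standard curve.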
# SMMC-7721 [12] = assay: Inhibition of Ras in human SMMC7721 cells assessed as reduction in phosphorylated ERK2 level after 8 hrs by immunoblotting analysis; format: cell-based
# How it was run: (§3)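 SMMC-7721 cells at 1.5 × 10⁵/mL treated with 3.0, 6.0 or 12 µmol/L compound or vehicle for 8 h. Cells lysed, 50 µg protein per lane run on 12% SDS–PAGE gels. Blots probed for total and phospho-ERK1/2 (Thr202/Tyr204), total and phospho-Akt (Ser473), and β-actin. Densitometry relative to β-actin. Means ± SEM of three experiments.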
# SMMC-7721 [13] = assay: Inhibition of Ras in human SMMC7721 cells assessed as reduction in phosphorylated Akt level after 8 hrs by immunoblotting analysis; format: cell-based; how it was run: as §3
# SMMC-7721 [14] = assay: Inhibition of Ras in human SMMC7721 cells assessed as reduction in phosphorylated ERK1 level at 12 uM after 8 hrs by immunoblotting analysis; format: cell-based; how it was run: as §3
# SMMC-7721 [15] = assay: Cytotoxicity against human SMMC7721 cells after 48 hrs by MTT assay; format: functional, cell-based; conditions: SMMC-7721, 48 h; how it was run: as §2
# SMMC-7721 [16] = assay: Induction of apoptosis in human SMMC7721 cells assessed as viable cells at 3 uM after 48 hrs by annexin V-FITC/propidium iodide staining-based flow cytometry (reference value: 93.81%); format: functional; conditions: SMMC-7721, 48 h, read-out: Activity
# SMMC-7721 [17] = assay: Inhibition of Ras in human SMMC7721 cells assessed as reduction in phosphorylated ERK2 level at 12 uM after 8 hrs by immunoblotting analysis; format: cell-based; how it was run: as §3
# EJ = assay: Cytotoxicity against human EJ cells after 48 hrs by MTT assay; format: functional, cell-based; how it was run: as §2
# [18] = Lipophilicity, log P of the compound in 10% PEG400 aqueous solution; format: physicochemical
# SMMC-7721 [19] = assay: Induction of apoptosis in human SMMC7721 cells after 48 hrs by annexin V-FITC/propidium iodide staining-based flow cytometry; format: functional, cell-based
# SMMC-7721 [20] = assay: Inhibition of Ras in human SMMC7721 cells assessed as reduction in phosphorylated ERK1 level after 8 hrs by immunoblotting analysis; format: cell-based; how it was run: as §3
# SMMC-7721 [21] = assay: Induction of apoptosis in human SMMC7721 cells assessed as late apoptotic cells at 6 uM after 48 hrs by annexin V-FITC/propidium iodide staining-based flow cytometry (reference value: 1.55%); format: functional
# SMMC-7721 [22] = assay: Induction of apoptosis in human SMMC7721 cells assessed as early apoptotic cells at 12 uM after 48 hrs by annexin V-FITC/propidium iodide staining-based flow cytometry (reference value: 3.87%); format: functional
# SMMC-7721 [23] = assay: Inhibition of Ras in human SMMC7721 cells assessed as reduction in phosphorylated Akt level at 12 uM after 8 hrs by immunoblotting analysis; format: cell-based; how it was run: as §3
# SMMC-7721 [24] = assay: Induction of apoptosis in human SMMC7721 cells assessed as late apoptotic cells at 3 uM after 48 hrs by annexin V-FITC/propidium iodide staining-based flow cytometry (reference value: 1.55%); format: functional
# SMMC-7721 [25] = assay: Induction of apoptosis in human SMMC7721 cells assessed as necrotic cells at 3 uM after 48 hrs by annexin V-FITC/propidium iodide staining-based flow cytometry (reference value: 0.77%); format: functional
# SMMC-7721 [26] = assay: Induction of apoptosis in human SMMC7721 cells assessed as viable cells at 12 uM after 48 hrs by annexin V-FITC/propidium iodide staining-based flow cytometry (reference value: 93.81%); format: functional; conditions: SMMC-7721, 48 h, read-out: Activity
# [27] = Cytotoxicity against human PANC1 cells after 48 hrs by MTT assay; format: functional, cell-based; conditions: PANC-1, 48 h; how it was run: as §2
# SMMC-7721 [28] = assay: Induction of apoptosis in human SMMC7721 cells assessed as late apoptotic cells at 12 uM after 48 hrs by annexin V-FITC/propidium iodide staining-based flow cytometry (reference value: 1.55%); format: functional
# MCF7 = assay: Cytotoxicity against human MCF7 cells after 48 hrs by MTT assay; format: functional, cell-based; conditions: MCF7, 48 h; how it was run: as §2
compound,measurement,setting,value
CC(C)=CCC/C(C)=C/CC/C(C)=C/CSc1ccccc1C(=O)NCCOCCN,Activity,SMMC-7721 [1],29.84%
same,Activity,SMMC-7721 [2],Dose-dependent effect
same,IC50,[3],7.63 µM
same,Activity,SMMC-7721 [4],Dose-dependent effect
same,viability at 6 µM,SMMC-7721 [5],49.4%
same,IC50,SK-OV-3,6.83 µM
same,Activity,SMMC-7721 [6],10.9%
same,Activity,SMMC-7721 [7],0.21%
same,IC50,[8],6.89 µM
same,Activity,SMMC-7721 [9],2.07%
same,Activity,SMMC-7721 [10],Dose-dependent effect
same,solubility at 24 h,[11],23.8 mg/mL
same,Activity,SMMC-7721 [12],Dose-dependent effect
same,Activity,SMMC-7721 [13],Dose-dependent effect
same,Activity,SMMC-7721 [14],Active
same,IC50,SMMC-7721 [15],5.71 µM
same,viability at 3 µM,SMMC-7721 [16],84%
same,Activity,SMMC-7721 [17],Active
same,IC50,EJ,6.13 µM
same,logP,[18],4.85
same,Activity,SMMC-7721 [19],Dose-dependent effect
same,Activity,SMMC-7721 [20],Dose-dependent effect
same,Activity,SMMC-7721 [21],18.68%
same,Activity,SMMC-7721 [22],59.67%
same,Activity,SMMC-7721 [23],Active
same,Activity,SMMC-7721 [24],4.85%
same,Activity,SMMC-7721 [25],0.24%
same,viability at 12 µM,SMMC-7721 [26],15.3%
same,IC50,[27],3.78 µM
same,Activity,SMMC-7721 [28],24.84%
same,IC50,MCF7,7.29 µM
